Test results: ChEMBL document CHEMBL1127337, “1-((7,7-Dimethyl-2(S)-(2(S)-amino-4-(methylsulfonyl)butyramido)bicyclo [2.2.1]-heptan-1(S)-yl)methyl)sulfonyl)-4-(2-methylphenyl)piperaz ine (L-368,899): an orally bioavailable, non-peptide oxytocin antagonist with potential utility for managing preterm labor” (J Med Chem, 1994)
Activity calls are given as the source filed them. The calls are words filed in the database; no cut-off is given here.

Columns and labels:
[1] = target: T1, Oxytocin receptor (Rattus norvegicus, UniProt P70536); assay: Displacement of [3H]OT from binding to oxytocin receptor of rat uterus
T1 sequence (P70536 whole entry): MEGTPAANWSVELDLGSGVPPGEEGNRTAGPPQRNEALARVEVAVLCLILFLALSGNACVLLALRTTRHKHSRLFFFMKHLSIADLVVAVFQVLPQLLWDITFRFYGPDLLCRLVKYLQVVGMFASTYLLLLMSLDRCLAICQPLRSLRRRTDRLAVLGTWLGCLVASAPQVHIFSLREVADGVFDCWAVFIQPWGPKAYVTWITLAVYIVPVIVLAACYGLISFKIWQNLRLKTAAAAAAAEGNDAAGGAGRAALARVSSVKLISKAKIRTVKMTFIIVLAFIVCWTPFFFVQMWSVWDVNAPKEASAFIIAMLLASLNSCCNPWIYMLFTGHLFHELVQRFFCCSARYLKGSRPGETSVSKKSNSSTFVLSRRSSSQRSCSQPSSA
Method in brief: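 Competition binding against [3H]OT on uterine tissue from pregnant rats (day 22-23 of gestation) or DES-pretreated rats. IC50 is the molar concentration giving 50% displacement of radioligand.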

[2] = test system: Rattus norvegicus; assay: In vivo dose given intraduodenally (id) that reduces by 50% the contractile response of the in situ rat uterus to exogenous OT; type: functional
Method in brief: (§1)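 Uterine contraction recorded isometrically in situ in anesthetized DES-pretreated rats; OT 1 µg/kg iv at 35-min intervals, third response set as 100%. Antagonist injected intraduodenally as a suspension in saline with 1% methocel. AD50 is the dose lowering the response to the fourth OT injection by 50% against the vehicle group.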

[3] = test system: Rattus norvegicus; assay: In vivo dose given intraduodenally (id) that reduces by 50% the contractile response of the in situ rat uterus to exogenous OT; ca.2; type: functional; method in brief: as §1
[4] = target: Vasopressin V1a receptor (Rattus norvegicus, UniProt P30560); assay: Displacement of [3H]AVP from binding to arginine vasopressin 1a (V1a) […] of rat liver
Method in brief: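 Competition binding against [3H]AVP on liver from male rats (V1a site). IC50 is the molar concentration giving 50% radioligand displacement.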

[5] = target: Vasopressin V2 receptor (Rattus norvegicus, UniProt Q00788); assay: Displacement of [3H]-AVP from binding to Vasopressin receptor V2 of rat kidney
Method in brief: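 [3H]AVP competition binding on kidney medulla from male rats (V2 site). IC50 is the molar concentration displacing 50% of radioligand.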

[6] = Aqueous solubilities were determined by dissolving an crystalline hemisulfate and […] salts, respectively in water and adding acetate to pH 5.0, concentrations are expressed in free base equivalents; type: ADME; details: water adjusted with acetate, read-out: S
Method in brief: (§2)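 Crystalline hemisulfate or dihydrochloride salt dissolved in water, then acetate added to pH 5.0 to measure aqueous solubility.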

[7] = test system: Rattus norvegicus; assay: In vivo dose given intravenously (iv) that reduces by 50% the contractile response of the in situ rat uterus to exogenous OT; type: functional
Method in brief: (§3)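 Anesthetized DES-pretreated rats set up for isometric recording of in situ uterine contraction; OT 1 µg/kg iv every 35 min, third response taken as 100%. Antagonist infused iv over 10 min in saline, saline with 2% DMSO, or 15% DMSO plus 15% emulphor. AD50 is the dose cutting the response to the fourth OT injection by 50% relative to vehicle-treated rats.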

[8] = test system: Rattus norvegicus; assay: In vivo dose given intraduodenally (id) that reduces by 50% the contractile response of the in situ rat uterus to exogenous OT; NA=Inactive at 1.0; type: functional, organism-based; method in brief: as §1
[9] = test system: Rattus norvegicus; assay: AD50 value which refers to the dose given intravenously (iv) that reduces by 50% the contractile response of the in situ rat uterus to exogenous OT was determined for the compound in vivo; type: functional; method in brief: as §3
[10] = target: T1, Oxytocin receptor; assay: In vitro antagonism of OT-induced uterine contractions, against rat uterus by measuring pA2 value; type: functional, tissue-based; details: read-out: pA2 (converted)
Method in brief: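 Uteri isolated from DES-pretreated rats and contracted with OT. pA2 is the negative log molar antagonist concentration giving a 2-fold rightward shift of the OT dose-response curve (dose ratio 2), derived from Schild plots.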

[11] = Aqueous solubilities were determined by dissolving an crystalline hemisulfate and […] salts, respectively in water and adding acetate to pH 5.0, concentrations are expressed in free base equivalents.; type: ADME; details: water adjusted with acetate, read-out: S; method in brief: as §2
[12] = test system: Rattus norvegicus; assay: in vivo dose given intravenously (iv) that reduces by 50% the contractile response of the in situ rat uterus to exogenous OT; type: functional; method in brief: as §3
[13] = test system: Rattus norvegicus; assay: In vivo dose given intraduodenally (id) that reduces by 50% the contractile response of the in situ rat uterus to exogenous OT; ca.20; type: functional; method in brief: as §1
[14] = target: T1, Oxytocin receptor; assay: In vitro antagonism of OT-induced uterine contractions, against rat uterus by measuring pA2 value which refers to the negative logarithm of the molar concentration; type: functional, tissue-based; details: read-out: pA2 (converted)
Method in brief: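 Uteri isolated from diethylstilbestrol-pretreated rats; contractions evoked by oxytocin. pA2 = negative log of molar antagonist concentration giving a 2-fold rightward shift of the oxytocin dose-response curve (dose ratio 2), derived by Schild analysis.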

[15] = test system: Rattus norvegicus; assay: In vivo dose given intraduodenally (id) that reduces by 50% the contractile response of the in situ rat uterus to exogenous OT; NA=Inactive at 3.0 mg/Kg; type: functional, organism-based; method in brief: as §1

Chain of Vasopressin V1a receptor (P30560 whole entry): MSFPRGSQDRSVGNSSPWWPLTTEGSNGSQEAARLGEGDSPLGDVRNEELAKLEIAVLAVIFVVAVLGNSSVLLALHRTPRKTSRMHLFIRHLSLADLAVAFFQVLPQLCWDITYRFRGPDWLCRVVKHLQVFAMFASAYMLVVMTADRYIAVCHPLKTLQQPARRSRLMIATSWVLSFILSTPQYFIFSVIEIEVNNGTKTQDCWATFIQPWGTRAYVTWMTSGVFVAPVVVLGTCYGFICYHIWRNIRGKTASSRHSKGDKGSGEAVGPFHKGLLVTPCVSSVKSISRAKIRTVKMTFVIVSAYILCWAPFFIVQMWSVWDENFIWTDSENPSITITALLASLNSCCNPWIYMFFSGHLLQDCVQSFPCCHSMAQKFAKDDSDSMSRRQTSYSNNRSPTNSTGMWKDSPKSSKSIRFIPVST
Chain of Vasopressin V2 receptor (Q00788 whole entry): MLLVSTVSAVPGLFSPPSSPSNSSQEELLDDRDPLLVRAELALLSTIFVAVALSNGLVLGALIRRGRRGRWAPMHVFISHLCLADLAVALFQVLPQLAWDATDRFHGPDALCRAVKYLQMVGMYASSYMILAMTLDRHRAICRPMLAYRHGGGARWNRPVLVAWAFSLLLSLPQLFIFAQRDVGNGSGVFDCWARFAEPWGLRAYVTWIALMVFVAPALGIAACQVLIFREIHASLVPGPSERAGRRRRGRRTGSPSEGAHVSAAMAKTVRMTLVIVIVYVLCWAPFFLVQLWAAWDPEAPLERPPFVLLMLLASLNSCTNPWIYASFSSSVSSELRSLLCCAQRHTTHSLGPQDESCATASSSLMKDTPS

| IC50 [1] [µM] | IC50 [4] [µM] | IC50 [5] [µM] | solubility [6] [µg/mL] | Kb [10] [µM] | solubility [11] [µg/mL] | Kb [14] [µM] | SMILES | AD50 [2] [mg/kg] | AD50 [3] [mg/kg] | AD50 [7] [mg/kg] | AD50 [8] | AD50 [9] [mg/kg] | AD50 [12] [mg/kg] | AD50 [13] [mg/kg] | AD50 [15] |
| --- | --- | --- | --- | --- | --- | --- | --- | --- | --- | --- | --- | --- | --- | --- | --- |
| 0.012 | 2.3 | 5.1 | – | – | – | – | CC1(C)C2CC[C@@]1(CS(=O)(=O)N1CCC3(CCc4ccccc43)CC1)[C@@H](NC(=O)[C@@H](N)CCC(N)=O)C2 | >30 | 2 | – | – | – | – | – | – |
| 0.018 | 1.3 | 0.31 | 230 | – | – | – | CCN(CC)[C@@H](CCS(C)(=O)=O)C(=O)N[C@H]1CC2CC[C@]1(CS(=O)(=O)N1CCN(c3ccccc3C)CC1)C2(C)C | – | – | – | – | – | – | – | – |
| 0.015 | 0.6 | 0.23 | – | – | – | – | Cc1ccccc1N1CCN(S(=O)(=O)C[C@]23CCC(C[C@@H]2NC(=O)[C@H](CCS(C)(=O)=O)NC2CCCCC2)C3(C)C)CC1 | – | – | – | – | – | – | – | – |
| 0.0013 | 0.22 | 0.13 | 3000 | – | – | – | Cc1ccccc1N1CCN(S(=O)(=O)C[C@]23CCC(C[C@@H]2NC(=O)[C@H](CCS(C)(=O)=O)NC2CCNCC2)C3(C)C)CC1 | – | – | 0.021 | inactive | – | – | – | – |
| 0.0014 | 0.44 | 0.16 | < 300 | – | – | – | Cc1ccccc1N1CCN(S(=O)(=O)C[C@]23CCC(C[C@@H]2NC(=O)[C@H](CCS(C)(=O)=O)NC2CCS(=O)(=O)CC2)C3(C)C)CC1 | – | – | – | inactive | 0.031 | – | – | – |
| 0.0024 | 0.68 | 0.27 | 360 | – | – | – | Cc1ccccc1N1CCN(S(=O)(=O)C[C@]23CCC(C[C@@H]2NC(=O)[C@H](CCS(C)(=O)=O)NC2CCOCC2)C3(C)C)CC1 | 1.4 | – | 0.045 | – | – | – | – | – |
| 0.0049 | 0.36 | 0.29 | 3100 | 0.001 | – | – | Cc1ccccc1N1CCN(S(=O)(=O)C[C@]23CCC(C[C@@H]2NC(=O)[C@H](CCS(C)(=O)=O)N(C)C)C3(C)C)CC1 | 2.6 | – | 0.13 | – | – | – | – | – |
| 0.012 | 0.89 | 2.4 | – | – | 1500 | – | CC1(C)C2CC[C@@]1(CS(=O)(=O)N1CCC3(CCc4ccccc43)CC1)[C@@H](NC(=O)[C@@H](N)CCS(C)(=O)=O)C2 | – | – | – | – | – | 0.84 | 20 | – |
| 0.0092 | 0.32 | 0.35 | – | – | – | – | CN[C@@H](CCS(C)(=O)=O)C(=O)N[C@H]1CC2CC[C@]1(CS(=O)(=O)N1CCN(c3ccccc3C)CC1)C2(C)C | – | – | – | – | – | – | – | – |
| 0.0089 | 0.37 | 0.57 | 3700 | – | – | 0.00126 | Cc1ccccc1N1CCN(S(=O)(=O)C[C@]23CCC(C[C@@H]2NC(=O)[C@@H](N)CCS(C)(=O)=O)C3(C)C)CC1 | 7 | – | 0.35 | – | – | – | – | – |
| 0.0028 | 0.65 | 0.24 | – | – | 190 | – | Cc1ccccc1N1CCN(S(=O)(=O)C[C@]23CCC(C[C@@H]2NC(=O)[C@H](CCS(C)(=O)=O)N(CCO)CCO)C3(C)C)CC1 | – | – | 0.087 | – | – | – | – | inactive |
